In one assay the test system is HCT-116. Nature of the assay: Growth inhibition of human HCT-116 cells after 48 hrs by MTT assay. The assay is classed as functional.
A further assay relates to MCF7. Nature of the assay: Growth inhibition of human MCF7 cells after 48 hrs by MTT assay. The class given is functional. (In general: Tetrazolium assays rely on reduction of a dye to a coloured formazan, in cell work by metabolically active cells.)
A further assay has as its system HT-29. Nature of the assay: Growth inhibition of human HT-29 cells after 48 hrs by MTT assay. The class given is functional.
The test system of the next assay is MDA-MB-468. Kind of assay: Growth inhibition of human MDA-MB-468 cells after 48 hrs by MTT assay. The class given is functional.
The next assay concerns A549. Nature of the assay: Growth inhibition of human A549 cells after 48 hrs by MTT assay. The assay is classed as functional.
The test system of another assay is A2780. Kind of assay: Growth inhibition of human A2780 cells after 48 hrs by MTT assay. The assay is classed as functional.
The next assay has as its system HeLa. Kind of assay: Growth inhibition of human HeLa cells after 48 hrs by MTT assay. The class given is functional.
Another assay concerns MIA PaCa-2. Kind of assay: Growth inhibition of human MIA PaCa-2 cells after 48 hrs by MTT assay. The class given is functional.
The target in a further assay is CDK9/cyclin T1 (Homo sapiens, UniProt P50750). Kind of assay: Inhibition of recombinant human full length CDK9/Cyclin T1 using KTFCGTPEYLAPEVRREPRILSEEEQEMFRDFDYIADWC as substrate incubated for 40 mins in presence of [gamma-33P]-ATP by scintillation counting method. The assay is classed as protein-complex assay. The essentials:
(§1)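 Radiometric kinase assay with ATP at each kinase's Km(app). IC50 values come from 10-point dose-response curves, and apparent Ki is calculated from IC50 and the kinase's Km(ATP).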

A further assay has as its target CDK2/Cyclin A2 (Homo sapiens, UniProt P24941). Kind of assay: Inhibition of recombinant human full length CDK2/Cyclin A using histone H1 as substrate incubated for 40 mins in presence of [gamma-33P]-ATP by scintillation counting method. The assay is classed as protein-complex assay.
The species named for assay [1] is Homo sapiens. Nature of the assay: Selectivity index, ratio of Ki for inhibition of recombinant human full length CDK2/Cyclin A to Ki for inhibition of recombinant human full length CDK9/Cyclin T1. In a few lines:
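Ratio of apparent Ki values for the two CDK/cyclin complexes. Each Ki is derived from an IC50 (10-point radiometric dose-response, ATP at Km(app)) using the kinase's Km(ATP). The selectivity index is defined as Ki(CDK2)/Ki(CDK9).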

A short description of assay [2]: Growth inhibition of patient derived CLL cells after 48 hrs by annexin V-FITC staining based flow cytometric analysis. The class given is functional. To be noted: Homo sapiens, CLL-CII. In a few lines: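 Freshly isolated primary CLL cells (10⁶/mL) in RPMI with 10% foetal calf serum, L-glutamine, penicillin and streptomycin, 37 °C, 5% CO₂, exposed to inhibitor for 48 h. Cells labelled with CD19-APC and annexin V-FITC; apoptosis quantified by flow cytometry in CD19+ cells. LD50 is the concentration killing 50% of CLL cells.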

The target of assay [3] is Cyclin-dependent kinase 1/cyclin B1 (Homo sapiens, UniProt P06493). Nature of the assay: Inhibition of recombinant human full length CDK1/Cyclin B using histone H1 as substrate incubated for 40 mins in presence of [gamma-33P]-ATP by scintillation counting method. The assay is classed as protein-complex assay. In a few lines:
as §1

Assay [4] addresses Cyclin-dependent kinase 7/ cyclin H (Homo sapiens, UniProt P50613). Nature of the assay: Inhibition of recombinant human full length CDK7/Cyclin H using peptide as substrate incubated for 40 mins in presence of [gamma-33P]-ATP by scintillation counting method. The assay is classed as protein-complex assay. In a few lines:
as §1

Assay [5] is filed under the species Homo sapiens. Kind of assay: Selectivity index, ratio of Ki for inhibition of recombinant human full length […].

Sequence of CDK9/cyclin T1 (O60563 whole entry): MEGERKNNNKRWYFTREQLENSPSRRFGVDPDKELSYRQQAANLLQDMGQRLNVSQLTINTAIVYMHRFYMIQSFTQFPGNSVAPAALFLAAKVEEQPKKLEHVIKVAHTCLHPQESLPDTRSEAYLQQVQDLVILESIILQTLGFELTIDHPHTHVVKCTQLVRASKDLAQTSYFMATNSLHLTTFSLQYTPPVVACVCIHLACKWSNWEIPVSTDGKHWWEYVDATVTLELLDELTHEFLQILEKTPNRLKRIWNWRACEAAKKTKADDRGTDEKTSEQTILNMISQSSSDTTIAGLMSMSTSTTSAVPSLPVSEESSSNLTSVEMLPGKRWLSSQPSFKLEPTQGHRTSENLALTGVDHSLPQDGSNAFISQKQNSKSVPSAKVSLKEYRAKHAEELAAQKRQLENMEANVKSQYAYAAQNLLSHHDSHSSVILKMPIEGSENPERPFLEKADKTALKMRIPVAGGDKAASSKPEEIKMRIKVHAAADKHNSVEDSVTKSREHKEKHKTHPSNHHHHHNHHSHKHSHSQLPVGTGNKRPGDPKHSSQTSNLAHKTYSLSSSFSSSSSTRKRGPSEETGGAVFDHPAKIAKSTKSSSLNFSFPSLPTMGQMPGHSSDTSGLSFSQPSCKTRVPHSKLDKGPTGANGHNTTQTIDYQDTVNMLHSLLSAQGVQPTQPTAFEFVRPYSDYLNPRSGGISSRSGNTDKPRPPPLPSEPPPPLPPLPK
Sequence of CDK9/cyclin T1 (P50750 whole entry): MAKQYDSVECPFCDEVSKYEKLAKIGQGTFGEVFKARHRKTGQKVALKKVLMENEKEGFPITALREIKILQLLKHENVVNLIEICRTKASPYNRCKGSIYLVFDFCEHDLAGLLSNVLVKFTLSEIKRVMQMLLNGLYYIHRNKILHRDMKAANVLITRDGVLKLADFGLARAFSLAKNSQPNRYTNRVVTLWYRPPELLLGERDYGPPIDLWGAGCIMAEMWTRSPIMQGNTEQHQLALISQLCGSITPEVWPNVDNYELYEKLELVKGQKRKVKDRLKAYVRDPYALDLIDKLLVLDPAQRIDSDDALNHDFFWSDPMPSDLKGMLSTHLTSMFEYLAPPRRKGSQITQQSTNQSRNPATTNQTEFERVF
Sequence of Cyclin-dependent kinase 7/ cyclin H (P51946 whole entry): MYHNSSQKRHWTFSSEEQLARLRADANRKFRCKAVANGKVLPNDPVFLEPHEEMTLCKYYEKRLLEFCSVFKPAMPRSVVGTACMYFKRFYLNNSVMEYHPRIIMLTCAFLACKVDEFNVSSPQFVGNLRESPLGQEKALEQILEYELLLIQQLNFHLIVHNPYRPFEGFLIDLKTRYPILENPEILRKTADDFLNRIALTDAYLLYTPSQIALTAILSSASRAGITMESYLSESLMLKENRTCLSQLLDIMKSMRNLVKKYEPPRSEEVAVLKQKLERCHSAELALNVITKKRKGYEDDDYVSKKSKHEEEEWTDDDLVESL
Sequence of Cyclin-dependent kinase 7/ cyclin H (P50613 whole entry): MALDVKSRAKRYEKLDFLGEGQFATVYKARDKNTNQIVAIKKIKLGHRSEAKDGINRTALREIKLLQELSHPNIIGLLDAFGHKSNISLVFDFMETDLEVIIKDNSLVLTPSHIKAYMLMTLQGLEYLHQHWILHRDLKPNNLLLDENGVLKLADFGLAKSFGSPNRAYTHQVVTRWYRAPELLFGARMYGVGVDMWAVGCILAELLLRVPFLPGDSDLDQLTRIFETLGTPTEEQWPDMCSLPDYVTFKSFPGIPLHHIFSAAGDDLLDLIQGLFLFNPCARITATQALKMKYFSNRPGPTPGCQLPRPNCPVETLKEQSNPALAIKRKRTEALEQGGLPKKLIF
Sequence of Cyclin-dependent kinase 1/cyclin B1 (P06493 whole entry): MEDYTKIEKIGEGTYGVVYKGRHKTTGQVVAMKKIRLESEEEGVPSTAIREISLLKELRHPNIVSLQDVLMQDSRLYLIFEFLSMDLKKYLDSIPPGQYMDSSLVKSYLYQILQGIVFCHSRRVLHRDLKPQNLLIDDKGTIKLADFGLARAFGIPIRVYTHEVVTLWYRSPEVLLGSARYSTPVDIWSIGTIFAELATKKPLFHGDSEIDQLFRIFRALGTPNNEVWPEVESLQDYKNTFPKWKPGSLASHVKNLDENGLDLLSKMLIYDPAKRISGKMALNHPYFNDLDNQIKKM
Sequence of Cyclin-dependent kinase 1/cyclin B1 (P14635 whole entry, further chain): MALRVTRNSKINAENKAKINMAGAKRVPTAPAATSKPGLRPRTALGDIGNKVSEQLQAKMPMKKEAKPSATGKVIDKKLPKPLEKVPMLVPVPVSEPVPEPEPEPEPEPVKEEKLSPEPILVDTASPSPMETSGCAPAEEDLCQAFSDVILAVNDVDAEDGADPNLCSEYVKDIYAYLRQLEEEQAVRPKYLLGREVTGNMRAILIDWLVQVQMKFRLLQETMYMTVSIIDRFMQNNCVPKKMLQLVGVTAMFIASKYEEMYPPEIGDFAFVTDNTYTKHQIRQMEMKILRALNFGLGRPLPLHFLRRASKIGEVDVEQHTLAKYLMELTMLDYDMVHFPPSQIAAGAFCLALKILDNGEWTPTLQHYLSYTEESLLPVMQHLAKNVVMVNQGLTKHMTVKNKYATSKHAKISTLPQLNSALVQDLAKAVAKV

A word on the GI50: it is the concentration at which growth is held to half of that of the control. A high value points to less potent growth inhibition. As to `CN1CC[C@H](c2c(O)cc(O)c3c(=O)cc(-c4ccccc4Cl)oc23)[C@H](O)C1` [ALVOCIDIB], the GI50 is 56 nM in the assay with HCT-116; 92 nM in the assay on MCF7; 131 nM in the assay with HT-29; 96 nM in the assay with MDA-MB-468; 145 nM in the assay with A549; 64 nM with A2780. The GI50 in the assay with HeLa turned out to be 43 nM; with MIA PaCa-2, 78 nM.
The term Ki denotes a dissociation constant, usually derived from enzyme kinetics or from competition with a known ligand. `CNc1nc(C)c(-c2nc(Nc3cccc(N4CCN(C(C)=O)CC4)c3)ncc2Br)s1`: the Ki on CDK9/cyclin T1 is 7.5 nM; at CDK2/Cyclin A2, 125 nM. The Ratio Ki in the assay filed under Homo sapiens [1] is 16.
Turning to `CNc1nc(C)c(-c2nc(Nc3cccc(N4CCN(C(C)=O)CC4)c3)ncc2C)s1`, the Ki on CDK9/cyclin T1 is 12 nM; on CDK2/Cyclin A2, 794 nM. The Ratio Ki in the assay listed under Homo sapiens [1] came to 66. Besides, the figures for the GI50 with HCT-116 and in the assay with MCF7 were 550 nM and 3650 nM, respectively.
For `CNc1nc(C)c(-c2nc(Nc3cccc(N4CCN(C)CC4)c3)ncc2C)s1` the same measures were 20 nM, 586 nM, 29, 1290 nM and 1890 nM.
Consider `CNc1nc(C)c(-c2nc(Nc3cccc(N4CCCNCC4)c3)ncc2C)s1`, for which the figures for the GI50 (in assay [2]; in the assay on HCT-116; with MCF7) were 810 nM, 1370 nM and 870 nM, respectively. In addition, the inhibitory constant (Ki) on CDK9/cyclin T1 worked out at 8 nM; on CDK2/Cyclin A2 it was 1240 nM; in [3] it was 785 nM; in assay [4], 89 nM. Further, the Ratio Ki was determined as 156 in the assay filed under Homo sapiens [1] and 100 in the assay listed under Homo sapiens [5].
With `CNc1nc(C)c(-c2nc(Nc3cccc(N4CCNC(=O)CC4)c3)ncc2C)s1`, the Ki was determined as 19 nM at CDK9/cyclin T1 and 525 nM at CDK2/Cyclin A2. Besides, in the assay listed under Homo sapiens [1], the Ratio Ki is 28. For the same compound, the GI50 with HCT-116 was determined as 2120 nM; with MCF7, 6440 nM.
As to `CNc1nc(C)c(-c2ccnc(Nc3cc(N4CCOCC4)cc(N4CCOCC4)c3)n2)s1`, the inhibition constant (Ki) on CDK9/cyclin T1 came out at 47 nM; at CDK2/Cyclin A2, 831 nM. Further, the Ratio Ki in the assay listed under Homo sapiens [1] was 18. For the same compound, the figures for the GI50 in the assay with HCT-116 and with MCF7 were 340 nM and 380 nM, respectively.
For `CNc1nc(C)c(-c2nc(Nc3cccc(N4CCN(C(C)=O)CC4)c3)ncc2C(F)(F)F)s1` the same measures were 95 nM, 1220 nM, 13, 4800 nM and 25000 nM.
On the same counts, the results for `CNc1nc(C2CC2)c(-c2ccnc(Nc3cccc(C(=O)NC4CCN(C)CC4)c3)n2)s1` are 40 nM, 128 nM, 3, 770 nM and 1950 nM.
For the compound `CNc1nc(C)c(-c2nc(Nc3cc(N4CCOCC4)cc(N4CCOCC4)c3)ncc2C#N)s1`, the results for the Ki at CDK9/cyclin T1 and at CDK2/Cyclin A2 were 9 nM and 55 nM, respectively. Besides, the Ratio Ki in the assay filed under Homo sapiens [1] worked out at 6. The GI50 in the assay on HCT-116 came to 20 nM; with MCF7, 90 nM.
On the same counts, the results for `CNc1ncc(-c2ccnc(Nc3cccc(N4CCCNCC4)c3)n2)s1` are 3 nM, 22 nM, 7, 80 nM and 60 nM.
For the compound `CNc1nc(C(F)(F)F)c(-c2ccnc(Nc3cccc(N4CCCNCC4)c3)n2)s1`, the Ki at CDK9/cyclin T1 was found to be 8 nM; on CDK2/Cyclin A2 it was 14 nM. Further, the Ratio Ki in the assay filed under Homo sapiens [1] is 2. Further, the GI50 with HCT-116 worked out at 70 nM; in the assay with MCF7, 650 nM.
For `CNc1nc(C)c(-c2ccnc(Nc3cccc(N4CCN(C(C)=O)CC4)c3)n2)s1` the same measures were 32 nM, 281 nM, 9, 580 nM and 5280 nM.
On the same counts, the results for `CNc1nc(C)c(-c2ccnc(Nc3cc(N4CCN(C(C)=O)CC4)cc(N4CCN(C(C)=O)CC4)c3)n2)s1` are 187 nM, 2070 nM, 11, 200 nM and 420 nM.
For `CNc1nc(C)c(-c2nc(Nc3cccc(N4CCOCC4)c3)ncc2Cl)s1` the same measures were 4 nM, 22 nM, 6, 430 nM and 720 nM.
Regarding `CNc1nc(C)c(-c2nc(Nc3cccc(N4CCNCC4)c3)ncc2C)s1`, the Ki on CDK9/cyclin T1 worked out at 8 nM; at CDK2/Cyclin A2, 711 nM; in [3], 1120 nM; in [4], 472 nM. The Ratio Ki in the assay filed under Homo sapiens [1] is 89; in the assay listed under Homo sapiens [5], 100. The GI50 with HCT-116 was found to be 830 nM; in the assay with MCF7 it was 860 nM.
Take `CNc1nc(C)c(-c2nc(Nc3cc(C)cc(N4CCNCC4)c3)ncc2C#N)s1`: the Ki at CDK9/cyclin T1 stood at 6 nM; on CDK2/Cyclin A2, 45 nM. The Ratio Ki in the assay listed under Homo sapiens [1] stood at 8. In addition, the GI50 with HCT-116 worked out at 80 nM; in the assay with MCF7 it was 610 nM.
For `CNc1nc(C)c(-c2nc(Nc3cc(C)cc(N4CCOCC4)c3)ncc2C#N)s1` the same measures were 5 nM, 16 nM, 3, 490 nM and 950 nM.
In the case of `CNc1nc(C)c(-c2nc(Nc3cccc(N4CCCCCC4)c3)ncc2C#N)s1`, the Ki was found to be 6 nM at CDK9/cyclin T1 and 44 nM at CDK2/Cyclin A2. Also, the Ratio Ki in the assay filed under Homo sapiens [1] is 7. The GI50 in the assay with HCT-116 amounted to 1540 nM; with MCF7, 4130 nM.
As for `CNc1nc(C)c(-c2nc(Nc3cc(C)cc(N4CCCCCC4)c3)ncc2C#N)s1`, the results for the Ki on CDK9/cyclin T1 and on CDK2/Cyclin A2 were 25 nM and 52 nM, respectively. In the assay listed under Homo sapiens [1], the Ratio Ki is 2. Also, the GI50 was 4050 nM in the assay with HCT-116 and 7040 nM in the assay with MCF7.
For `CNc1nc(C(C)C)c(-c2ccnc(Nc3cccc(N4CCN(C(C)=O)CC4)c3)n2)s1` the same measures were 91 nM, 680 nM, 8, 80 nM and 70 nM.
On to `CNc1nc(C)c(-c2nc(Nc3cccc(N4CCNCC4)c3)ncc2C(F)(F)F)s1`, for which the Ki on CDK9/cyclin T1 was determined as 49 nM; at CDK2/Cyclin A2, 1930 nM. Also, the Ratio Ki in the assay filed under Homo sapiens [1] came to 40. The GI50 in the assay with HCT-116 was determined as 4050 nM; with MCF7 it was 3050 nM.
Consider `CNc1nc(C)c(-c2nc(Nc3cccc(N4CCN(S(C)(=O)=O)CC4)c3)ncc2C)s1`, for which the values for the Ki at CDK9/cyclin T1 and on CDK2/Cyclin A2 were 7 nM and 87 nM, respectively. In addition, the Ratio Ki in the assay listed under Homo sapiens [1] is 12. The figures for the GI50 in the assay with HCT-116 and in the assay with MCF7 were 500 nM and 830 nM, respectively.
For the compound `CNc1nc(C)c(-c2nc(Nc3cccc(N4CCOCC4)c3)ncc2C)s1`, the Ki at CDK9/cyclin T1 stood at 10 nM; on CDK2/Cyclin A2, 444 nM. For the same compound, the Ratio Ki in the assay listed under Homo sapiens [1] stood at 44. The results for the GI50 with HCT-116 and in the assay on MCF7 were 360 nM and 450 nM, respectively.
For `C=Cc1cnc(Nc2cccc(N3CCOCC3)c2)nc1-c1sc(NC)nc1C` the same measures were 62 nM, 503 nM, 8, over 5000 nM and over 5000 nM.
On the same counts, the results for `CNc1nc(C)c(-c2nc(Nc3cccc(N4CCN(C)CC4)c3)ncc2Cl)s1` are 5 nM, 107 nM, 21, 660 nM and 680 nM.
On the same counts, the results for `CC(=O)N1CCN(c2cccc(Nc3ncc4c(n3)-c3sc(N)nc3CC4)c2)CC1` are 34 nM, 87 nM, 2.5, 60 nM and 80 nM.
As for `CNc1nc(C)c(-c2nc(Nc3cc(N4CCN(C(C)=O)CC4)cc(N4CCN(C(C)=O)CC4)c3)ncc2C)s1`, the values for the Ki at CDK9/cyclin T1 and on CDK2/Cyclin A2 were 43 nM and 1370 nM, respectively. Besides, the Ratio Ki in the assay listed under Homo sapiens [1] is 32. For the same compound, the GI50 in the assay on HCT-116 was determined as 780 nM; in the assay on MCF7 it was 2000 nM.
For `CNc1nc(C)c(-c2nc(Nc3cc(N4CCN(C(C)=O)CC4)cc(N4CCN(C(C)=O)CC4)c3)ncc2C#N)s1` the same measures were 21 nM, 248 nM, 12, 700 nM and 2400 nM.

Source of the values: ChEMBL document CHEMBL4819032, “Structure-based design of highly selective 2,4,5-trisubstituted pyrimidine CDK9 inhibitors as anti-cancer agents” (Eur J Med Chem, 2021).
